Measurements of several laboratories.
gag-pol protease: Gag-Pol polyprotein, protease (gag-pol, Human immunodeficiency virus type 1 group M subtype B, UniProt P04585)
F2: Prothrombin (F2, Homo sapiens, UniProt P00734)
CES1: Liver carboxylesterase 1 (CES1, Homo sapiens, UniProt P23141)
KCNH2: Voltage-gated inwardly rectifying potassium channel KCNH2 (KCNH2, Homo sapiens, UniProt Q12809)

COc1ccc(S(=O)(=O)N(CC(C)C)C[C@@H](O)[C@H](Cc2ccccc2)NC(=O)O[C@H]2CCC[C@@]23CCO[C@@H](c2cc(OC)cc(OC)c2)C3)cc1
Ki (gag-pol protease; enzyme activity, inhibitor): 0.0026 µM

CS(=O)(=O)N[C@@H](CCC(N)=O)C(=O)N[C@@H](Cc1ccccc1)C(=O)N[C@@H](CCCNC(=N)N)C(=O)c1nccs1
Ki (F2; cell-free assay): > 10 µM

COc1ccc(S(=O)(=O)N(CC(C)C)C[C@@H](O)[C@H](Cc2ccccc2)NC(=O)O[C@@H]2CCC[C@@]23CCO[C@@H](c2cccc(OC)c2)C3)cc1
Ki (gag-pol protease; enzyme activity, inhibitor): 1.14 µM

COc1cc2c(cc1OC)CN(CCc1ccc(NC(=O)c3cccc4c(=O)c5cccc(OC)c5[nH]c34)cc1)CC2
Ki (5-hydroxytryptamine receptor 1B (HTR1B, Homo sapiens, UniProt P28222); cell-free assay): > 10 µM

COc1ccc(S(=O)(=O)N(CC(C)C)C[C@@H](O)[C@H](Cc2ccccc2)NC(=O)O[C@H]2CCC[C@]23CCO[C@H](c2ccccc2OC)C3)cc1
Ki (gag-pol protease; enzyme activity, inhibitor): 0.00022 µM

CC(C)=CCC[C@](C)(O)[C@H]1CC[C@]2(C)[C@@H]1[C@H](O)C[C@@H]1[C@@]3(C)CC[C@H](O)C(C)(C)[C@@H]3[C@@H](O[C@@H]3O[C@H](CO)[C@@H](O)[C@H](O)[C@H]3O)C[C@]12C
Kd (Aldo-keto reductase family 1 member B10 (AKR1B10, Homo sapiens, UniProt O60218); binding, BLI): 3.19 µM

COc1ccc(S(=O)(=O)N(CC(C)C)C[C@@H](O)[C@H](Cc2ccccc2)NC(=O)O[C@@H]2CCC[C@@]23CCO[C@@H](c2ccccc2)C3)cc1
Ki (gag-pol protease; enzyme activity, inhibitor): 0.051 µM

C=CCc1ccc(O)c(-c2cc(CC=C)ccc2O)c1
Ki (CES1; enzyme activity, inhibitor): 0.094 µM

CC(=O)c1c(C)c2cnc(Nc3ccc(C4CCN(CCS(C)(=O)=O)CC4)cn3)nc2n(C2CCCC2)c1=O
IC50 (KCNH2; ion current, inhibitor): > 30 µM

CCOC(=O)c1ccc(OC(=O)CCCCCN=C(N)N)cc1
IC50 (F2; enzyme activity, inhibitor): 0.588 µM

O=c1c2cc(Cl)ccc2[nH]c(=S)n1Cc1ccc(-c2nnn[nH]2)nc1
IC50 (KCNH2; ion current, inhibitor, patch clamp; pH 7.4): > 10 µM

N=C(N)NCCC[C@H](NC(=O)[C@H](Cc1ccccc1)NC(=O)[C@H](CCC(N)=O)NC(=O)OCc1ccccc1)C(=O)c1nccs1
Ki (F2; cell-free assay): 0.994 µM

COc1c2c(cc3c1-c1c(cc4c(c1OC)OCO4)C[C@H](C)[C@H](C)C3)OCO2
Ki (CES1; enzyme activity, inhibitor): 0.0898 µM

NC[C@H](O)c1ccc(O)c(O)c1
Kd (tlpQ (Pseudomonas aeruginosa, UniProt Q9I0I4); binding, ITC): > 1000 µM
